Among the data in ChEMBL document CHEMBL1153223, “One pot synthesis and SAR of some novel 3-substituted 5,6-diphenyl-1,2,4-triazines as antifungal agents” (2010) are MIC values, retold here.

As a reminder, the MIC is the least concentration at which growth counts as inhibited.

The test system of assay [1] is Fusarium oxysporum. Kind of assay: Antifungal activity against Fusarium oxysporum NCIM 1332 by standard agar plate method. It is filed as functional. The procedure, abridged:
(§1)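 Read-out was the minimum inhibitory concentration (MIC) on agar plates, with miconazole and fluconazole run as reference antifungal standards.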

Assay [2] deals with Aspergillus flavus. Kind of assay: Antifungal activity against Aspergillus flavus NCIM 539 by standard agar plate method. It is filed as functional. The procedure, abridged: as §1
The test system of the next assay is Candida albicans. Kind of assay: Antifungal activity against Candida albicans NCIM 347 by standard agar plate method. Format: functional. In a few lines:
as §1

Assay [3] deals with Aspergillus niger. Kind of assay: Antifungal activity against Aspergillus niger NCIM 1196 by standard agar plate method. It is filed as functional. In a few lines: as §1
For assay [4], the system named is Cryptococcus neoformans. Description: Antifungal activity against Cryptococcus neoformans NCIM 576 by standard agar plate method. It is filed as functional. In a few lines:
as §1

In assay [5] the test system is Cryptococcus neoformans. Kind of assay: Antifungal activity against Cryptococcus neoformans NCIM 576 up to 200 ug/mL by standard agar plate method. Format: functional, organism-based. In a few lines: as §1
Assay [6] has as its system Aspergillus flavus. Kind of assay: Antifungal activity against Aspergillus flavus NCIM 539 up to 200 ug/mL by standard agar plate method. Format: functional, organism-based. The procedure, abridged: as §1
Assay [7] deals with Aspergillus niger. Kind of assay: Antifungal activity against Aspergillus niger NCIM 1196 up to 200 ug/mL by standard agar plate method. It is filed as functional, organism-based. In a few lines: as §1
Assay [8] relates to Fusarium oxysporum. Kind of assay: Antifungal activity against Fusarium oxysporum NCIM 1332 up to 200 ug/mL by standard agar plate method. It is filed as functional, organism-based. In a few lines: as §1

Converted amounts (≈) assume the structure as drawn. The source made the active and inactive calls. No cut-off for these calls is given here.

Consider `Clc1ccc(COC(Cn2ccnc2)c2ccc(Cl)cc2Cl)c(Cl)c1` (stereo not given) [MICONAZOLE], for which the MIC came to 25 µg/mL (≈ 60.1 µM) against Fusarium oxysporum [1]; 12.5 µg/mL (≈ 30 µM) against Aspergillus flavus [2]; 25 µg/mL (≈ 60.1 µM) against Candida albicans; 12.5 µg/mL (≈ 30 µM) against Aspergillus niger [3]; 25 µg/mL (≈ 60.1 µM) against Cryptococcus neoformans [4].
Consider `c1ccc(CN2CCC(n3cc(-c4nnc(-c5ccccc5)c(-c5ccccc5)n4)nn3)CC2)cc1`, for which the MIC was determined as 60 µg/mL (≈ 127 µM) with Fusarium oxysporum [1], 40 µg/mL (≈ 84.5 µM) in the assay with Candida albicans and 95 µg/mL (≈ 201 µM) in the assay on Aspergillus niger [3]. Further, the MIC entry with Cryptococcus neoformans [5] and in the assay with Aspergillus flavus [6] was “inactive” each time.
On to `CCC(=O)N1CCC(n2cc(-c3nnc(-c4ccccc4)c(-c4ccccc4)n3)nn2)CC1`, for which the minimum inhibitory concentration (MIC) in the assay with Fusarium oxysporum [1] was found to be 50 µg/mL (≈ 114 µM); against Aspergillus flavus [2], 20 µg/mL (≈ 45.5 µM); against Candida albicans it was 50 µg/mL (≈ 114 µM); in the assay with Aspergillus niger [3], 20 µg/mL (≈ 45.5 µM). Besides, the MIC result with Cryptococcus neoformans [5] is “inactive”.
Take `O=C(c1ccc(Cl)cc1)N1CCC(n2cc(-c3nnc(-c4ccccc4)c(-c4ccccc4)n3)nn2)CC1`: the MIC against Fusarium oxysporum [1] is 25 µg/mL (≈ 47.9 µM); in the assay with Aspergillus flavus [2], 15 µg/mL (≈ 28.7 µM); with Candida albicans it was 25 µg/mL (≈ 47.9 µM); against Aspergillus niger [3], 12.5 µg/mL (≈ 23.9 µM); in the assay with Cryptococcus neoformans [4], 30 µg/mL (≈ 57.5 µM).
With `CC(C)(C)OC(=O)N1CCC(n2cc(-c3nnc(-c4ccccc4)c(-c4ccccc4)n3)nn2)CC1`, the MIC is 55 µg/mL (≈ 114 µM) against Aspergillus flavus [2], 70 µg/mL (≈ 145 µM) with Candida albicans and 100 µg/mL (≈ 207 µM) in the assay with Cryptococcus neoformans [4]. Besides, the MIC entry in the assay on Aspergillus niger [7] and in the assay with Fusarium oxysporum [8] was “inactive” in each case.
With `Cc1ccc(S(=O)(=O)N2CCC(n3cc(-c4nnc(-c5ccccc5)c(-c5ccccc5)n4)nn3)CC2)cc1`, the MIC in the assay on Fusarium oxysporum [1] amounted to 100 µg/mL (≈ 186 µM); in the assay on Aspergillus flavus [2] it was 35 µg/mL (≈ 65.1 µM); against Candida albicans, 90 µg/mL (≈ 167 µM); in the assay with Aspergillus niger [3] it was 47.5 µg/mL (≈ 88.3 µM); against Cryptococcus neoformans [4] it was 150 µg/mL (≈ 279 µM).
Take `CS(=O)(=O)N1CCC(n2cc(-c3nnc(-c4ccccc4)c(-c4ccccc4)n3)nn2)CC1`: the MIC with Fusarium oxysporum [1] worked out at 60 µg/mL (≈ 130 µM); in the assay on Aspergillus flavus [2], 30 µg/mL (≈ 65 µM); against Candida albicans it was 50 µg/mL (≈ 108 µM). Also, the MIC entry in the assay with Aspergillus niger [7] and with Cryptococcus neoformans [5] was “inactive” in each case.
For the molecule `CCCC(=O)N1CCC(n2cc(-c3nnc(-c4ccccc4)c(-c4ccccc4)n3)nn2)CC1`, the MIC with Fusarium oxysporum [1] worked out at 65 µg/mL (≈ 143 µM); with Aspergillus flavus [2], 35 µg/mL (≈ 77.2 µM); against Candida albicans, 62.5 µg/mL (≈ 138 µM); against Aspergillus niger [3] it was 40 µg/mL (≈ 88.2 µM); with Cryptococcus neoformans [4], 75 µg/mL (≈ 165 µM).
The like results for `CCN1CCC(n2cc(-c3nnc(-c4ccccc4)c(-c4ccccc4)n3)nn2)CC1` were, in that order, 25 µg/mL (≈ 60.8 µM), 12.5 µg/mL (≈ 30.4 µM), 25 µg/mL (≈ 60.8 µM), 12.5 µg/mL (≈ 30.4 µM) and 35 µg/mL (≈ 85.1 µM).
For `O=C(c1ccccc1)N1CCC(n2cc(-c3nnc(-c4ccccc4)c(-c4ccccc4)n3)nn2)CC1`, in that order: 30 µg/mL (≈ 61.5 µM), 17.5 µg/mL (≈ 35.9 µM), 30 µg/mL (≈ 61.5 µM), 15 µg/mL (≈ 30.8 µM) and 55 µg/mL (≈ 113 µM).
For `c1ccc(-c2nnc(-c3cn(C4CCNCC4)nn3)nc2-c2ccccc2)cc1`, in that order: 40 µg/mL (≈ 104 µM), 37.5 µg/mL (≈ 97.8 µM), 30 µg/mL (≈ 78.2 µM), 42.5 µg/mL (≈ 111 µM) and 45 µg/mL (≈ 117 µM).
Consider `OC(Cn1cncn1)(Cn1cncn1)c1ccc(F)cc1F` [FLUCONAZOLE], for which the MIC with Fusarium oxysporum [1] came to 5 µg/mL (≈ 16.3 µM); with Aspergillus flavus [2], 5 µg/mL (≈ 16.3 µM); in the assay on Candida albicans it was 5 µg/mL (≈ 16.3 µM); with Aspergillus niger [3], 10 µg/mL (≈ 32.7 µM); against Cryptococcus neoformans [4] it was 5 µg/mL (≈ 16.3 µM).
Take `CC(=O)N1CCC(n2cc(-c3nnc(-c4ccccc4)c(-c4ccccc4)n3)nn2)CC1`: the MIC against Fusarium oxysporum [1] is 40 µg/mL (≈ 94 µM); in the assay on Aspergillus flavus [2] it was 20 µg/mL (≈ 47 µM); with Candida albicans, 35 µg/mL (≈ 82.3 µM); against Aspergillus niger [3], 20 µg/mL (≈ 47 µM). In the assay on Cryptococcus neoformans [5], the MIC entry is “inactive”.
Consider `CN1CCC(n2cc(-c3nnc(-c4ccccc4)c(-c4ccccc4)n3)nn2)CC1`, for which the MIC in the assay on Fusarium oxysporum [1] was 30 µg/mL (≈ 75.5 µM); in the assay with Aspergillus flavus [2], 17.5 µg/mL (≈ 44 µM); against Candida albicans it was 25 µg/mL (≈ 62.9 µM); in the assay on Aspergillus niger [3], 12.5 µg/mL (≈ 31.4 µM); against Cryptococcus neoformans [4], 25 µg/mL (≈ 62.9 µM).
